Reference: PMC4332869 (Cancer chemotherapy and pharmacology, 2010)
Read-outs that look alike come from different tables or passages of the source.

Columns and labels:
A375 cell line = test: Anti-proliferative response in cells grown in culture; type: cell-based, human; settings: data not shown
[1] = Plasma pharmacokinetics in A375 tumor-bearing nude mice; type: in vivo, mouse; settings: for AUC: AUC0–24 h
How it was run: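 Tumor-bearing nude mice got oral 5 or 10 mg/kg once, or 10 mg/kg daily for 7 days (tumors ≥600 mm3), as suspension in 1% Tween 80/PBS. Plasma came by cardiac exsanguination under isoflurane at 0.5–24 h (single) or 1–24 h after the last dose, n = 4. Acetonitrile/methanol extraction with analog internal standard. LC/MS/MS MRM, N-desmethyl m/z 445→287. Noncompartmental analysis; AUC by trapezoidal rule.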

[2] = test system: tumor ERK phosphorylation (MEK1/2 inhibition); test: Inhibition of tumor ERK phosphorylation by western blot; type: in vivo, mouse; settings: A375 tumor
How it was run: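 Male athymic BALB/c nude mice carrying s.c. rear-flank A375 xenografts (5 million cells in 4:1 serum-free RPMI:Matrigel), tumors ≥400 mm3, got one oral gavage of 5 or 10 mg/kg in 1% Tween 80/PBS. Four mice were killed per time point (0.5–24 h). Frozen tumor was sonicated in Triton/Tris pH 7.5 lysis buffer, then SDS-PAGE with pERK/ERK immunoblot. % inhibition = 100×(1 − treated pERK/ERK ÷ vehicle pERK/ERK).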

patients = settings: ref [1], cited from earlier work
[3] = test system: A375 human melanoma xenograft tumors; test: Tumor apoptosis; type: in vivo, mouse; settings: A375 xenograft tumor sections, versus vehicle
How it was run: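 A375 xenograft tumors from oral-dosed and vehicle nude mice were formalin-fixed and paraffin-embedded, then cut into 5 μm sections. Sections were stained by TUNEL (TMR red in situ cell death kit) for apoptosis and by H&E for necrotic area, then imaged by fluorescence microscopy.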

[4] = cited from earlier work; for AUC: AUC0–12 h
[5] = Tissue and tumor distribution in A375 tumor-bearing nude mice; type: in vivo, mouse; settings: for P:TAUC: plasma to tissue AUC ratio
[6] = metabolite in mouse plasma, AZD6244 5 mg/kg single oral dose
[7] = metabolite in mouse plasma, AZD6244 10 mg/kg once daily 7 days, steady state
[8] = metabolite in mouse plasma, AZD6244 10 mg/kg single oral dose
[9] = mouse plasma, 5 mg/kg single oral dose
[10] = mouse plasma, 10 mg/kg oral once daily 7 days, steady state
[11] = mouse plasma, 10 mg/kg single oral dose
[12] = nude, mouse, plasma, po, 5 mg/kg
[13] = nude, mouse, plasma, po, 10 mg/kg
[14] = human plasma, 100 mg single dose, ref Adjei et al. [1]

SMILES: O=C(NOCCO)c1cc2[nH]cnc2c(F)c1Nc1ccc(Br)cc1Cl [AZD6244-N-desmethyl]
- potency of cellular growth inhibition in vitro relative to parent (A375 cell line): approximately twice the potency of the parent
- AUC0–24 h [1, 6]: 3,597 ng/(mL h)
- Cmax [1, 6]: 505 ng/mL
- T1/2γ [1, 6]: 3.68 h
- Tmax [1, 6]: 1.0 h
- AUC0–24 h [1, 7]: 3,709 ng/(mL h)
- Cmax [1, 7]: 554 ng/mL
- T1/2γ [1, 7]: 2.37 h
- Tmax [1, 7]: 1.0 h
- AUC0–24 h [1, 8]: 4,993 ng/(mL h)
- Cmax [1, 8]: 865 ng/mL
- T1/2γ [1, 8]: 2.79 h
- Tmax [1, 8]: 2.0 h

SMILES: Cn1cnc2c(F)c(Nc3ccc(Br)cc3Cl)c(C(=O)NOCCO)cc21 [AZD6244]
- peak inhibition of phosphorylated ERK ([2]; 5 mg/kg single dose): 72%
- peak inhibition of phosphorylated ERK ([2]; 10 mg/kg single dose): 80%
- patients with stable disease of five or more months (patients; 9 of 54 patients): 16%
- tolerability (patients; most common toxicity skin rash, diarrhea, nausea and fatigue): well tolerated
- T1/2γ [1, 9]: 2.81 h
- AUC [1, 9]: 11,910 ng/(mL h)
- T1/2γ [1, 10]: 2.29 h
- AUC [1, 10]: 17,525 ng/(mL h)
- T1/2γ [1, 11]: 2.62 h
- AUC [1, 11]: 18,976 ng/(mL h)
- CL/F [1, 12]: 6.67 mL/min/kg
- Cmax [1, 12]: 2970 ng/mL
- Tmax [1, 12]: 0.5 h
- Vd/F [1, 12]: 1.7 L/kg
- CL/F [1, 13]: 8.33 mL/min/kg
- Cmax [1, 13]: 3350 ng/mL
- Tmax [1, 13]: 2 h
- Vd/F [1, 13]: 2 L/kg
- apoptotic cells as measured by TUNEL [3]: slight increase in apoptotic cells as measured by TUNEL, this increase was not statistically significant
- necrotic area [3]: no difference in necrotic area
- human AUC ([4]; clinical exposure compared with mouse 10 mg/kg once daily, ref [1]): 10,012 ng/(mL h)
- AUC [4, 14]: 3,124 ng/(mL h)
- Cmax [4, 14]: 807 ng/mL
- T1/2γ [4, 14]: 4.5 h
- AUC ([4]; human plasma, 100 mg steady state, ref Adjei et al. [1]): 5,006 ng/(mL h)
- AUC0–12 h ([4]; humans given 100 mg AZD6244 free-base suspension BID, ref [1]): 3,124 ng/(mL h)
- AUC0–12 h ([4]; humans given 200 mg AZD6244 free-base suspension BID, ref [1]): 5,234 ng/(mL h)
- AUC0–12 h ([5]; gut, 5 mg/kg, single dose): 5,008 ng/(g h)
- AUC0–12 h ([5]; gut, 10 mg/kg, single dose): 6,845 ng/(g h)
- AUC0–12 h ([5]; gut, 10 mg/kg, steady state): 2,278 ng/(g h)
- AUC0–12 h ([5]; liver, 5 mg/kg, single dose): 4,356 ng/(g h)
- Cmin ([5]; liver, 5 mg/kg, single dose): 299 ng/g
- AUC0–12 h ([5]; liver, 10 mg/kg, single dose): 8,028 ng/(g h)
- Cmin ([5]; liver, 10 mg/kg, single dose): 110 ng/g
- AUC0–12 h ([5]; liver, 10 mg/kg, steady state): 6,781 ng/(g h)
- Cmin ([5]; liver, 10 mg/kg, steady state): 100 ng/g
- ratio of free drug in plasma to free drug in tissue (fB/fT) ([5]; mouse, single oral dose): 1.8
- AUC0–12 h ([5]; muscle, 10 mg/kg, single dose): 667 ng·h/g
- Cmin ([5]; muscle, 10 mg/kg, single dose): 896 ng/g
- Cmin ([5]; muscle, 10 mg/kg, steady state): 1,649 ng/g
- Cmax ([5]; nude, mouse, gut, po, 5 mg/kg, single dose): 1220 ng/g
- Cmax ([5]; nude, mouse, gut, po, 10 mg/kg, single dose): 1930 ng/g
- Cmax at 1 week ([5]; nude, mouse, gut, po, 10 mg/kg, steady state): 6780 ng/g
- half-life ([5]; nude, mouse, gut, po, 10 mg/kg, t1/2, gut, single dose): 1 h
- Tmax ([5]; nude, mouse, liver, lung, kidney, gut, muscle, skin, tumor, po, 10 mg/kg): 0.5 to 2 h
- Cmax ([5]; nude, mouse, lung, po, 5 mg/kg, single dose): 206 ng/g
- Cmax ([5]; nude, mouse, lung, po, 10 mg/kg, single dose): 327 ng/g
- half-life ([5]; nude, mouse, lung, po, 10 mg/kg, t1/2, lung, single dose): 1 h
- Cmax at 1 week ([5]; nude, mouse, muscle, po, 10 mg/kg, steady state): 2040 ng/g
- Cmax ([5]; nude, mouse, skin, po, 5 mg/kg, single dose): 136 ng/g
- Cmax ([5]; nude, mouse, skin, po, 10 mg/kg, single dose): 169 ng/g
- Cmax ([5]; nude, mouse, tumor, po, 5 mg/kg, single dose): 501 ng/g
- Cmax ([5]; nude, mouse, tumor, po, 10 mg/kg, single dose): 861 ng/g
- Cmax ([5]; nude, mouse, tumor, po, 10 mg/kg, steady state): 487 ng/g
- P:TAUC ([5]; gut, 5 mg/kg, single dose): 2.28
- P:TAUC ([5]; gut, 10 mg/kg, single dose): 2.66
- P:TAUC ([5]; gut, 10 mg/kg, steady state): 7.41
- P:TAUC ([5]; liver, 5 mg/kg, single dose): 2.62
- P:TAUC ([5]; liver, 10 mg/kg, single dose): 2.27
- P:TAUC ([5]; liver, 10 mg/kg, steady state): 2.49
- P:TAUC ([5]; lung, 5 mg/kg, single dose): 10.55
- P:TAUC ([5]; lung, 10 mg/kg, single dose): 7.45
- P:TAUC ([5]; muscle, 5 mg/kg, single dose): 14.06
- P:TAUC ([5]; muscle, 10 mg/kg, single dose): 27.33
- P:TAUC ([5]; muscle, 10 mg/kg, steady state): 18.16
- P:TAUC ([5]; skin, 5 mg/kg, single dose): 14.25
- P:TAUC ([5]; skin, 10 mg/kg, single dose): 16.56
- P:TAUC ([5]; tumor, 5 mg/kg, single dose): 3.17
- P:TAUC ([5]; tumor, 10 mg/kg, single dose): 3.82
- P:TAUC ([5]; tumor, 10 mg/kg, steady state): 4.45
- AUC0–12 h ([5]; skin, 5 mg/kg, single dose): 802 ng·h/g
- AUC0–12 h ([5]; tumor, 5 mg/kg, single dose): 3,601 ng/(g h)
- Cmin ([5]; tumor, 5 mg/kg, single dose): 44 ng/g
- AUC0–12 h ([5]; tumor, 10 mg/kg, single dose): 4,776 ng/(g h)
- Cmin ([5]; tumor, 10 mg/kg, single dose): 130 ng/g
- Cmin ([5]; tumor, 10 mg/kg, steady state): 52 ng/g
